# Laboratory results published in PMC3361693 (Chemistry & biology, 2012).
# Read-outs that look alike come from different tables or passages of the source.
# What was measured:
# [1] = system: V. harveyi BB120; assay: Growth inhibitory; type: cell-based, Vibrio harveyi
# [2] = system: E. coli JB525; assay: Growth inhibitory; type: cell-based, Escherichia coli
# [3] = system: E. coli JB525; assay: QS inhibition: GFP production in E. coli JB525; type: cell-based, Escherichia coli
# [4] = system: Raw264.7 cells; assay: Cytotoxicity / cell survival in Raw264.7 cells; conditions: for IC50: read-out: Cytotoxicity in Raw264.7 cells (IC50), Raw264.7 cells
# [5] = system: V. harveyi BB120; assay: microbe, parasite or virus in culture; type: cell-based, Vibrio harveyi
# [6] = system: NO production by LPS-stimulated RAW264.7 murine macrophages; assay: Inhibition of NO production by LPS-stimulated murine macrophages; type: cell-based; conditions: Mus musculus
# [7] = Cytotoxicity / cell survival in Raw264.7 cells; conditions: mouse
# [8] = system: IL-1β; assay: qRT-PCR transcript level in LPS-stimulated RAW 264.7 cells: IL-1β; type: cell-based, murine; conditions: after 6 h of treatment
# Procedure, shortened: (§1)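 Murine RAW264.7 macrophages were LPS-stimulated and treated with the test compound for 6 h, alongside untreated LPS-stimulated cells. RNA was isolated and reverse-transcribed to cDNA. Transcripts of TNF-α, IL-1β, IL-6 and iNOS were quantified by qRT-PCR and expressed as fold change versus untreated cells. Three replicates were run, reported as mean ± standard deviation, with Student's t-test (p < 0.05).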
# [9] = system: iNOS; assay: qRT-PCR transcript level in LPS-stimulated RAW 264.7 cells: iNOS; type: cell-based, murine; conditions: after 6 h of treatment
# Procedure, shortened: as §1
# [10] = system: TNF-α; assay: qRT-PCR transcript level in LPS-stimulated RAW 264.7 cells: TNF-α; type: cell-based, murine; conditions: after 6 h of treatment
# Procedure, shortened: as §1
# [11] = system: IL-6; assay: qRT-PCR transcript level in LPS-stimulated RAW 264.7 cells: IL-6; type: cell-based, murine; conditions: after 6 h of treatment
# Procedure, shortened: as §1
# [12] = read-out: QS inhibition (IC50) E. coli, inhibition of GFP production, E. coli JB525, OHHL autoinducer
# [13] = read-out: QS inhibition (IC50) V. harveyi, inhibition of bioluminescence, V. harveyi BB120
# [14] = RAW264.7, read-out: NO inhibition (IC50 ± SD)
# [15] = Vibrio harveyi, read-out: QS inhibition (IC50) V. harveyi
# [16] = RAW264.7, read-out: NO inhibition (IC50), dash with footnote b
# [17] = Escherichia coli, read-out: QS inhibition (IC50) E. coli, dash with footnote d
# [18] = Vibrio harveyi, read-out: QS inhibition (IC50) V. harveyi, dash with footnote d
# [19] = Escherichia coli, read-out: QS inhibition (IC50) E. coli
Compound,growth inhibitory effects: none observed up to concentration [1] [µM],"IC50 [3, 12] [µM]",IC50 [4] [µM],"IC50 [5, 13] [µM]","IC50 [6, 14] [µM]",IC50 ([7]; RAW264.7 macrophage cells) [µM],"IC50 [5, 15] [µM]","IC50 [3, 17] [µg/mL]","IC50 [5, 18] [µg/mL]",IC50 [7] [µM],also measured
"COC(=O)C[C@H](O)COC(=O)/C=C/CCl [Compound 3, Honaucin C]",> 483,576,30,14.6,,,,,,,growth inhibitory effects: none observed up to concentration [2]: > 483 µM
"O=C(O)/C=C/CBr [Compound 14, 4-bromocrotonic acid]",,,,,3.5 ± 0.5,35,10.5,,,,MIC (antibiotic effect) [2]: 188 µM
"C/C=C/C(=O)O [Compound 9, crotonic acid]",,,,,> 116,> 116,,> 125,> 125,,"IC50 [6, 16]: > 30 µg/mL"
"O=C1OCCC1O (racemic) [Compound 6, (R/S)-2-hydroxy-γ-butyrolactone]",,,,,,,,> 125,> 125,> 98,"IC50 [6, 16]: > 30 µg/mL"
"O=C(O)/C=C/CI [Compound 15, 4-iodocrotonic acid]",> 32,,,,1.2 ± 0.2,10,1.2,,,,MIC (antibiotic effect) [2]: 18 µM
"O=C1C[C@@H](O)CO1 [Compound 5, (R)-3-hydroxy-γ-butyrolactone]",,,,,,,,> 125,> 125,> 98,
"O=C(O)/C=C/CCl [Compound 7, 4-chlorocrotonic acid]",,,,,28 ± 4.3,80,72.5,,,,"IC50 [3, 19]: 152 µM"
"CCOC(=O)C[C@H](O)COC(=O)/C=C/CCl [Compound 2, Honaucin B]",> 458,908,16,17.6,,,,,,,growth inhibitory effects: none observed up to concentration [2]: > 458 µM
"O=C(/C=C/CCl)O[C@@H]1COC(=O)C1 [Compound 1, Honaucin A]",> 610,38.5,> 49,5.6,,,,,,,"reduction in transcripts of IL-1β [8]: −154.6 fold; growth inhibitory effects: none observed up to concentration [2]: > 610 µM; reduction in transcripts of iNOS [9]: −11.8 fold; reduction in transcripts of TNF-α [10]: −9.3 fold; reduction in transcripts of IL-6 [11]: −19.0 fold; therapeutic window between NO inhibitory effect and cytotoxicity ([4]; RAW264.7 cells, cytotoxicity IC50 vs NO inhibition IC50): greater than ten-fold"
"O=C(/C=C/CCl)O[C@H]1COC(=O)C1 [Compound 17, epi-honaucin A]",,260,> 49,22.1,,,,,,,
"O=C(O)/C=C/CF [Compound 13, 4-fluorocrotonic acid]",,,,,11.6 ± 4.3,,167,,,> 288,"IC50 [3, 19]: > 304 µM"
"O=C1C[C@H](O)CO1 [Compound 4, (S)-3-hydroxy-γ-butyrolactone]",,,,,,,,> 125,> 125,> 98,
